According to ChEMBL document CHEMBL4000168, “Carthorquinosides A and B, Quinochalcone C-Glycosides with Diverse Dimeric Skeletons from Carthamus tinctorius” (J Nat Prod, 2016):
Active and inactive are the calls of the source. No cut-off for these calls is given here.

Columns and labels:
[1] = system: HepG2; experiment: Cytotoxicity against human HepG2 cells after 72 hrs by MTT assay; conditions: HepG2, 72 h
[2] = system: HeLa; experiment: Cytotoxicity against human HeLa cells after 72 hrs by MTT assay
[3] = system: K562; experiment: Cytotoxicity against human K562 cells after 72 hrs by MTT assay; conditions: K562, 72 h
[4] = system: HCT-116; experiment: Cytotoxicity against human HCT116 cells after 72 hrs by MTT assay; conditions: HCT-116, 72 h
[5] = system: A549; experiment: Cytotoxicity against human A549 cells after 72 hrs by MTT assay; conditions: A549, 72 h
[6] = system: HUVEC; experiment: Antiinflammatory activity in LPS stimulated HUVEC assessed as upregulation of IL10 mRNA expression at 0.8 to 100 uM by qRT-PCR method; format: functional, cell-based; conditions: Homo sapiens
How it was run: (§1)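 HUVEC cells grown in DMEM with 10% FBS, streptomycin and penicillin, at 37 °C in humidified 5% CO2. Drug groups received 0.8, 4, 20 or 100 μM drug plus 10 μg/mL LPS. Model group got medium plus LPS, controls got medium only, n = 3 per group. Cells harvested after varying times for cytokine mRNA measurement. Mean ± SD of three independent experiments.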

[7] = system: HUVEC; experiment: Antiinflammatory activity in HUVEC assessed as downregulation of LPS-induced IFN-gamma mRNA expression at 0.8 to 100 uM by qRT-PCR method; format: functional, cell-based; conditions: Homo sapiens; how it was run: as §1
[8] = organism: Bos taurus; experiment: Inhibition of calf thymus topoisomerase 1 assessed as decrease in relaxation of supercoiled pBR322 DNA at 100 uM after 30 mins by agarose gel electrophoresis
How it was run: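 Calf-thymus topoisomerase I relaxation of negatively supercoiled pBR322. Supercoiled and relaxed DNA bands resolved. Test concentration 100 μM. Hydroxycamptothecine served as positive control.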

[9] = system: HUVEC; experiment: Antiinflammatory activity in HUVEC assessed as downregulation of LPS-induced IL6 mRNA expression at 0.8 to 100 uM by qRT-PCR method; format: functional, cell-based; conditions: Homo sapiens; how it was run: as §1
[10] = system: HUVEC; experiment: Antiinflammatory activity in HUVEC assessed as downregulation of LPS-induced IL1 mRNA expression at 0.8 to 100 uM by qRT-PCR method; format: functional, cell-based; conditions: Homo sapiens; how it was run: as §1

Compound	IC50 [1] [µM]	IC50 [2] [µM]	IC50 [3] [µM]	IC50 [4] [µM]	IC50 [5] [µM]	Activity [6]	Activity [7]	inhibition [8]	Activity [9]	Activity [10]
CC(=O)O[C@H]1C(=O)[C@@]2(C)[C@H]([C@H](OC(=O)c3ccccc3)[C@]3(O)C[C@H](OC(=O)[C@H](O)[C@@H](NC(=O)c4ccccc4)c4ccccc4)C(C)=C1C3(C)C)[C@]1(OC(C)=O)CO[C@@H]1C[C@@H]2O [PACLITAXEL]	6.7	1.7	2.7	3.3	5.5					
O=C(/C=C/c1ccc(O)cc1)C1=C(O)C(C2C3=C(O)[C@@](O)(C4O[C@H](CO)[C@@H](O)[C@H](O)[C@H]4O)C(=O)C(C(=O)/C=C/c4ccc(O)cc4)=C3O[C@@H]2[C@@H](O)[C@H](O)[C@H](O)CO)=C(O)[C@@](O)(C2O[C@H](CO)[C@@H](O)[C@H](O)[C@H]2O)C1=O (stereo partly drawn)						Dose-dependent effect	Dose-dependent effect	Active	Dose-dependent effect	Dose-dependent effect
O=C(/C=C/c1ccc(O)cc1)C1=C(O)C(Cc2c(O)c(O[C@@H]3O[C@H](CO)[C@@H](O)[C@H](O)[C@H]3O)c(O)c3c(=O)c(O[C@@H]4O[C@H](CO)[C@@H](O)[C@H](O)[C@H]4O)c(-c4ccc(O)cc4)oc23)=C(O)[C@@](O)(C2O[C@H](CO)[C@@H](O)[C@H](O)[C@H]2O)C1=O (stereo partly drawn)						Dose-dependent effect			Active	Active
